Some results are limits rather than exact numbers.

A word on the ED50: it is the dose that gives a 50% effect, or the effect in half of the subjects. One may read the TD50 as the dose at which the toxic effect under study appears in half of the subjects.

Data set [1] relates to Rattus norvegicus. The data set is described as follows: Protective index, ratio of TD50 for po dosed Sprague-Dawley albino rat by rotarod test to ED50 for po dosed Sprague-Dawley albino rat by subcutaneous metrazol seizures test. Type of data set: functional. In short, it runs like this: (§1)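 Protective index calculated as TD50/ED50, with TD50 and ED50 taken from the same species and dosing route.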

Data set [2] has as its system Rattus norvegicus. The data set is described as follows: Anticonvulsant activity in po dosed Sprague-Dawley albino rat assessed as protection against subcutaneous metrazol-induced seizures. Type of data set: functional. The method in brief: (§2)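 Quantitative testing: rats dosed orally or ip in MES and scMet tests, and mice dosed ip, including the 6 Hz (32 mA) psychomotor seizure test. ED50 and TD50 were reported in mg/kg with ranges in parentheses. Protective index was calculated as TD50/ED50.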

For data set [3], the system named is Rattus norvegicus. Put plainly: Anticonvulsant activity in po dosed Sprague-Dawley albino rat assessed as protection against maximal electroshock-induced seizures. It is filed as functional. The method in brief: as §2
For orientation: In the maximal electroshock model the usual endpoint is tonic extension of the hind limbs.

The subject of data set [4] is Rattus norvegicus. Put plainly: Protective index, ratio of TD50 for po dosed Sprague-Dawley albino rat by rotarod test to ED50 for po dosed Sprague-Dawley albino rat by maximal electroshock seizures test. Type of data set: functional. The method in brief: as §1
(In general: The rotarod test checks motor coordination on a turning rod.)

Data set [5] in a line: Neurotoxicity in po dosed Sprague-Dawley albino rat assessed as minimal motor impairment by rotarod test. Type of data set: toxicity, organism-based. Conditions: in vivo. The method in brief:
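Rats dosed orally; 4 rats per time point after dosing. Neurotoxicity was scored as motor impairment or sedation and reported as number of animals affected over number tested.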

Turning to `NC(=O)OCC(COC(N)=O)c1ccccc1` [FELBAMATE], the “Ratio TD50/ED50” value is recorded as greater than 2 in the data set on Rattus norvegicus [1] and 20 in the data set on Rattus norvegicus [4]. For the same compound, the results for the 50% effective dose (ED50) in the data set with Rattus norvegicus [2] and in the data set on Rattus norvegicus [3] were greater than 250 mg/kg and 25 mg/kg, respectively. Also, in data set [5], the TD50 is greater than 500 mg/kg.
For `CCCC(CCC)C(=O)O` [VALPROIC ACID], in the data set on Rattus norvegicus [2], the ED50 is 646 mg/kg.
